Reference: ChEMBL document CHEMBL1275410, “Synergy between polyethylenimine and different families of antibiotics against a resistant clinical isolate of Pseudomonas aeruginosa” (2008)
≈ marks a conversion by molar mass, not a printed value. Calls of active or inactive are those of the source. The rule behind the calls is not given here.

Experiments:
Assay type in all cases: functional
Pseudomonas aeruginosa [1] = test: Antibacterial activity against Pseudomonas aeruginosa 100609 after 20 hrs by broth microdilution assay
Outline: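 Broth microdilution in TSB per CLSI: a 5 × 10^5 CFU/ml inoculum (OD660 0.02) was added to serial twofold antibiotic dilutions. Plates were shaken at 37°C for 20 h. MIC was the lowest concentration with no visible growth, determined in triplicate.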

Pseudomonas aeruginosa [2] = test: FIC index, ratio of MIC for Pseudomonas aeruginosa 100609 in presence of 250 ug/ml polyethylenimine to MIC for Pseudomonas aeruginosa 100609
Pseudomonas aeruginosa [3] = test: FIC index, ratio of MIC for Pseudomonas aeruginosa 25619 in presence of 250 ug/ml polyethylenimine to MIC for Pseudomonas aeruginosa 25619
Outline: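 Checkerboard combination of PEI (mean MW 10 kDa) with antibiotic against P. aeruginosa ATCC 25619, in TSB inoculated at about 5 × 10^5 CFU/ml, run in triplicate. ΣFIC was derived from the combination; 0.5 to 2.0 is read as indifference and ≥4.0 as antagonism.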

Pseudomonas aeruginosa [4] = test: Antibacterial activity against Pseudomonas aeruginosa 100609 assessed as reduction in bacterial count at 0.25 times MIC after 9 hrs by time-kill assay in presence of 250 ug/ml polyethylenimine relative to control
Outline: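 Time-kill assay: TSB was seeded from a 17-h preculture to 5 × 10^7 CFU/ml (set by OD660). Antibiotic was at 25% of MIC, with PEI at a final 250 nM (legend gives 250 μg/ml). Controls were PEI alone, antibiotic alone and bacteria alone. Viable counts on LB agar were taken at 0, 1.5, 3, 6 and 9 h, in triplicate. Synergy was a ≥2.0 mean log10 CFU/ml drop versus antibiotic alone.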

[5] = Pseudomonas aeruginosa, 100609, 20 h

Compound | MIC (Pseudomonas aeruginosa [1]; [5]) | fractional inhibitory concentration index (FICI) (Pseudomonas aeruginosa [2]) | fractional inhibitory concentration index (FICI) (Pseudomonas aeruginosa [3]) | fold change (FC) (Pseudomonas aeruginosa [4]) | Activity (Pseudomonas aeruginosa [4]) | MIC (Pseudomonas aeruginosa [1])
CC1(C)S[C@@H]2[C@H](NC(=O)[C@H](N)c3ccccc3)C(=O)N2[C@H]1C(=O)O [AMPICILLIN] | 2240 µg/mL (≈ 6410 µM) | – | – | – | – | –
CC1(C)S[C@@H]2[C@H](NC(=O)C(C(=O)O)c3ccccc3)C(=O)N2[C@H]1C(=O)O (some centres undefined) [CARBENICILLIN] | 2240 µg/mL (≈ 5920 µM) | – | – | – | – | –
CO/N=C(\C(=O)N[C@@H]1C(=O)N2C(C(=O)O)=C(COC(C)=O)CS[C@H]12)c1csc(N)n1 [CEFOTAXIME] | 960 µg/mL (≈ 2110 µM) | 0.14 | – | – | – | –
CC(C)(O/N=C(\C(=O)N[C@@H]1C(=O)N2C(C(=O)[O-])=C(C[n+]3ccccc3)CS[C@H]12)c1csc(N)n1)C(=O)O [CEFTAZIDIME] | 400 µg/mL (≈ 732 µM) | 0.04 | 0.09 | 100000 | – | –
O=C(N[C@H](CO)[C@H](O)c1ccc([N+](=O)[O-])cc1)C(Cl)Cl [CHLORAMPHENICOL] | 100 µg/mL (≈ 309 µM) | 0.41 | – | 100000 | – | –
O=C(O)c1cn(C2CC2)c2cc(N3CCNCC3)c(F)cc2c1=O [CIPROFLOXACIN] | 30 µg/mL (≈ 90.5 µM) | 1 | – | – | – | –
CC[C@H]1OC(=O)[C@H](C)[C@@H](O[C@H]2C[C@@](C)(OC)[C@@H](O)[C@H](C)O2)[C@H](C)[C@@H](O[C@@H]2O[C@H](C)C[C@H](N(C)C)[C@H]2O)[C@](C)(O)C[C@@H](C)C(=O)[C@H](C)[C@@H](O)[C@]1(C)O [ERYTHROMYCIN] | 140 µg/mL (≈ 191 µM) | 1 | – | – | – | –
NC[C@@H]1O[C@@H](O[C@H]2[C@H](O)[C@@H](O[C@H]3O[C@H](CO)[C@@H](O)[C@H](N)[C@H]3O)[C@H](N)C[C@@H]2N)[C@@H](O)[C@H](O)[C@H]1O [KANAMYCIN A] | 1600 µg/mL (≈ 3300 µM) | 1.21 | – | – | – | –
CCn1cc(C(=O)O)c(=O)c2cc(F)c(N3CCNCC3)cc21 [NORFLOXACIN] | 15 µg/mL (≈ 47 µM) | 0.68 | – | – | – | –
CO[C@@H]1[C@@H](OC(N)=O)[C@@H](O)[C@H](Oc2ccc3c(O)c(NC(=O)c4ccc(O)c(CC=C(C)C)c4)c(=O)oc3c2C)OC1(C)C [NOVOBIOCIN] | 1600 µg/mL (≈ 2610 µM) | 0.1 | 0.35 | 100000000 | – | –
CC1COc2c(N3CCN(C)CC3)c(F)cc3c(=O)c(C(=O)O)cn1c23 (centres undefined) [OFLOXACIN] | 10 µg/mL (≈ 27.7 µM) | 1 | – | – | – | –
CCN1CCN(C(=O)N[C@@H](C(=O)N[C@@H]2C(=O)N3[C@@H]2SC(C)(C)[C@@H]3C(=O)O)c2ccccc2)C(=O)C1=O [PIPERACILLIN] | 40 µg/mL (≈ 77.3 µM) | – | – | – | – | –
CO[C@H]1/C=C/O[C@@]2(C)Oc3c(C)c(O)c4c(O)c(c(/C=N/N5CCN(C)CC5)c(O)c4c3C2=O)NC(=O)/C(C)=C\C=C\[C@H](C)[C@H](O)[C@@H](C)[C@@H](O)[C@@H](C)[C@H](OC(C)=O)[C@@H]1C [RIFAMPIN] | 20 µg/mL (≈ 24.3 µM) | 0.05 | – | 100000 | – | –
CN(C)[C@@H]1C(O)=C(C(N)=O)C(=O)[C@@]2(O)C(O)=C3C(=O)c4c(O)cccc4[C@@](C)(O)[C@H]3C[C@@H]12 [TETRACYCLINE] | 20 µg/mL (≈ 45 µM) | 1 | – | – | – | –
CC1(C)S[C@@H]2[C@H](NC(=O)[C@H](C(=O)O)c3ccsc3)C(=O)N2[C@H]1C(=O)O [TICARCILLIN] | 1120 µg/mL (≈ 2910 µM) | – | – | – | – | –
NC[C@H]1O[C@H](O[C@H]2[C@H](O)[C@@H](O[C@H]3O[C@H](CO)[C@@H](O)[C@H](N)[C@H]3O)[C@H](N)C[C@@H]2N)[C@H](N)C[C@@H]1O [TOBRAMYCIN] | 50 µg/mL (≈ 107 µM) | 4.81 | – | – | – | –
CN[C@H](CC(C)C)C(=O)N[C@H]1C(=O)N[C@@H](CC(N)=O)C(=O)N[C@H]2C(=O)N[C@H]3C(=O)N[C@H](C(=O)N[C@H](C(=O)O)c4cc(O)cc(O)c4-c4cc3ccc4O)[C@H](O)c3ccc(c(Cl)c3)Oc3cc2cc(c3O[C@@H]2O[C@H](CO)[C@@H](O)[C@H](O)[C@H]2O[C@H]2C[C@](C)(N)[C@H](O)[C@H](C)O2)Oc2ccc(cc2Cl)[C@H]1O [VANCOMYCIN] | 1120 µg/mL (≈ 773 µM) | 3.4 | – | – | inactive | –
COLISTIN | – | 2.01 | – | – | – | 5 µg/mL
GENTAMICIN | – | 1.72 | – | – | – | 1120 µg/mL
POLYMYXIN B | – | 2.01 | – | – | inactive | 5 µg/mL
